Results from publication PMC4642222 (Biochemistry, 2015).
Entries after “also recorded” stand apart in the source; their conditions may differ. Blank lines part the entries; values can stand above or below the molecule they belong to. Where no end group is shown, it is not given here.

Key:
[1] = tested on: MAS; experiment: Filamin A phosphorylation in HEK-MAS cells; assay type: cell-based, human
Summary of the method: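 HEK293 cells with doxycycline-inducible (100 ng/mL) myc-tagged MAS were induced 24 h with or without MAS inverse agonist (10 μM), then serum-starved 2 h with inverse agonist or H-89 (10 μM each). They were then treated 1 h with MAS agonist (10 μM) plus H-89; uninduced cells served as controls. Lysates were Western-blotted for pS2152-FLNa, FLNa and GAPDH, and pFLNa/FLNa was given as fold over uninduced. Mean ± SEM, N = 3, unpaired t test.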

[2] = molecular target: Filamin A (Homo sapiens) (UniProt P21333); details: cited from earlier work
[3] = Peptide solubility in ITC buffer; assay type: physicochemical; details: 25 mM sodium phosphate (pH 6.4), 5 mM NaCl, 1 mM DTT
[4] = molecular target: T1, FLNa Ig21 (Homo sapiens, UniProt P21333); experiment: Isothermal titration calorimetry; assay type: binding; details: FLNa Ig21, 25 mM sodium phosphate (pH 6.4), 30 °C
T1 sequence (P21333 2236-2329 limits assumed): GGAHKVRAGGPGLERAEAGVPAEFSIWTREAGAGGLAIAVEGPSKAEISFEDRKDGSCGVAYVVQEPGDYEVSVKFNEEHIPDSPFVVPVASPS

[5] = molecular target: T1, FLNa Ig21; experiment: 15N HSQC NMR binding to FLNa Ig21; details: 15N-labeled Ig21, Bruker Avance 600 MHz, 30 °C; D3R peptide at 2-fold excess
[6] = tested on: FLNa Ig19; experiment: 15N HSQC NMR binding to FLNa Ig19; parameters: species or system human; details: 15N-labeled Ig19, Bruker Avance 600 MHz, 30 °C; 2-fold excess of peptide
[7] = tested on: AT1R; experiment: Filamin A phosphorylation in HEK-AT1R cells; assay type: cell-based, rat; details: serum starved 2 h, AngII 1 μM for 1 h, mean of N = 2
Summary of the method: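 HEK293 cells stably expressing HA-tagged rat AT1R were grown to 80–90% confluency and serum-starved 2 h. They were pretreated 30 min with vehicle or candesartan (10 μM), then given vehicle or AngII (1 μM) for 1 h. About 25 μg of M-PER lysate (protease and phosphatase inhibitors) was run on 4–12% SDS-PAGE. Blots were probed for pS2152-FLNa, FLNa and GAPDH by near-IR fluorescence. pFLNa/FLNa was expressed as fold over untreated; mean ± SEM, N = 2, unpaired t test.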

[8] = tested on: FLNa; details: cited from earlier work
[9] = molecular target: Filamin A Ig21 (Homo sapiens) (UniProt P21333); details: cited from earlier work
[10] = molecular target: Human Filamin A immunoglobulin domain Ig21 (human); experiment: ITC

Filamin A (Homo sapiens), sequence (P21333 2-2647): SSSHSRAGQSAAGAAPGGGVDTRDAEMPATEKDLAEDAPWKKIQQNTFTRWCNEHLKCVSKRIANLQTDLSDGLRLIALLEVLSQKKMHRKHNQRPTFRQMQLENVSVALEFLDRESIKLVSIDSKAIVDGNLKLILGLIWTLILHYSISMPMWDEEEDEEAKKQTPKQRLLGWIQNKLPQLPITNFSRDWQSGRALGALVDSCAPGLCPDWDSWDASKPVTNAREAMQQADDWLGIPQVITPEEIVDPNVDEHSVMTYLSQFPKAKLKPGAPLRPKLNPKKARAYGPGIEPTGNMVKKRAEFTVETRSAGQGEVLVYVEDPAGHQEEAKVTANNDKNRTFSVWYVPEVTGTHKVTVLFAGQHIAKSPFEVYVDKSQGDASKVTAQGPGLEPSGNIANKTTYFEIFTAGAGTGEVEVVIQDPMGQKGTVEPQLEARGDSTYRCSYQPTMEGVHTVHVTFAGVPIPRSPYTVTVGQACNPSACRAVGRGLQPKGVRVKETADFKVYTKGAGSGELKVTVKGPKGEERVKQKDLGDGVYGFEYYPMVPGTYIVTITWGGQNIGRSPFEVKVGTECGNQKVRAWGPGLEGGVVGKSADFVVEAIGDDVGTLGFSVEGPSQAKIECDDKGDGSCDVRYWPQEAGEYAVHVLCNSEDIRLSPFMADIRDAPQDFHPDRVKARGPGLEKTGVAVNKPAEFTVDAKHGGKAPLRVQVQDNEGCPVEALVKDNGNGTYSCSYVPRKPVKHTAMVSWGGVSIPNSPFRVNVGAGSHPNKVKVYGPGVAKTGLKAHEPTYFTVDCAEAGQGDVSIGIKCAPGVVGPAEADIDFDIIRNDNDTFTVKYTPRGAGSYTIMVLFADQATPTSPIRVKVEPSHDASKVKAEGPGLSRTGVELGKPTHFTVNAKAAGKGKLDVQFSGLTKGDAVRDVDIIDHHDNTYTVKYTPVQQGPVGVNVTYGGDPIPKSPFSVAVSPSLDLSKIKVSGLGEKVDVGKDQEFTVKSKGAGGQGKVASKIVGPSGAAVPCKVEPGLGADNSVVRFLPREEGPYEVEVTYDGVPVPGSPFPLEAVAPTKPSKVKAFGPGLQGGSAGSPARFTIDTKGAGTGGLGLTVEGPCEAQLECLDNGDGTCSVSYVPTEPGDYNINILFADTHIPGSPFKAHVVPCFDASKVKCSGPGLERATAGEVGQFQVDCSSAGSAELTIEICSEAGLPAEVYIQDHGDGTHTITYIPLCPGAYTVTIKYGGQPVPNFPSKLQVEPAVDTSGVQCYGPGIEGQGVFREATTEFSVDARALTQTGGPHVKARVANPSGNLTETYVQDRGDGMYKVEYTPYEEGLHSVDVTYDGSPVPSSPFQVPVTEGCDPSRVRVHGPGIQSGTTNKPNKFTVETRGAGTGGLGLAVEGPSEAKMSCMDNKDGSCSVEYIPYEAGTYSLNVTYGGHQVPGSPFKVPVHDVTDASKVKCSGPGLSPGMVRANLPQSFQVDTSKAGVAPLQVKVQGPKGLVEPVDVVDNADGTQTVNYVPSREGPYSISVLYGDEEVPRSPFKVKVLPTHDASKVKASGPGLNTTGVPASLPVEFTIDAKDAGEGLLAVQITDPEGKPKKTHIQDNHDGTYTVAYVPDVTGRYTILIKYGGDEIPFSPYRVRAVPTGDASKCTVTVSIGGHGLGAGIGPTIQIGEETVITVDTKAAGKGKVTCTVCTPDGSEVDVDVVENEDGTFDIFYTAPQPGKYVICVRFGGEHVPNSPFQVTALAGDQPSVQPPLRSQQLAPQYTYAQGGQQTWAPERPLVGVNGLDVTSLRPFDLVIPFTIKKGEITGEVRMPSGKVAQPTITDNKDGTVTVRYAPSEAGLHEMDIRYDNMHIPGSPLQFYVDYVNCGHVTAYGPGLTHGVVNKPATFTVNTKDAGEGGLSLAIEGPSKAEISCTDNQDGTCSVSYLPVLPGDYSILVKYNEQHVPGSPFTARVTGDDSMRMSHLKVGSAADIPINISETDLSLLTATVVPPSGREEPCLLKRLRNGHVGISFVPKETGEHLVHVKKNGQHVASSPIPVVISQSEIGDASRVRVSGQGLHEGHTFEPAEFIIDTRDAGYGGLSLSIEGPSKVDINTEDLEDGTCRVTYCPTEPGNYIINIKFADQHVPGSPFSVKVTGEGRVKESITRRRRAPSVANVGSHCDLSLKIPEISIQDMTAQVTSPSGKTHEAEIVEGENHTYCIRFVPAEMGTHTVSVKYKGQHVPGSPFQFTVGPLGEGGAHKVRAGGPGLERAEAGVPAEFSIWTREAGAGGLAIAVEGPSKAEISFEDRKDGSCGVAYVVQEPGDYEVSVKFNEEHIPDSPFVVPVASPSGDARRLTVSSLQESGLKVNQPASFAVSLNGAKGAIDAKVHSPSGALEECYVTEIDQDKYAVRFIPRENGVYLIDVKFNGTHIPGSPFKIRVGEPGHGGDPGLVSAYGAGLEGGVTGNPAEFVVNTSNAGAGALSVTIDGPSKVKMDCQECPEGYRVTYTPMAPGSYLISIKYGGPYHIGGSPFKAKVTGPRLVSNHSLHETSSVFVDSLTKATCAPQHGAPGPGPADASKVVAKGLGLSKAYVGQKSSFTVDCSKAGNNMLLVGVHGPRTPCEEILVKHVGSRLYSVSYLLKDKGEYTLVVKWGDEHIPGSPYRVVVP

Molecule: C=CCCN1CCC2(CC1)CN(C(=O)c1c(F)cccc1F)c1ccc(Cl)cc12 [AR-inverse agonist]
FLNa phosphorylation induced by constitutive activity of MAS ([1]; 10 μM AR-inverse agonist during induction (24 h) and serum starvation (2 h), N = 3): abolished constitutive FLNa phosphorylation

Molecule: O=S(=O)(NCCNC/C=C/c1ccc(Br)cc1)c1cccc2cnccc12 [H-89]
inhibition of the increase in pFLNa in MAS-expressing cells ([1]; H-89 10 μM, Discussion statement): 60%

Molecule: GPIbα (from UniProt P07359)
Kd [2]: 100 nM

Molecule: KGHTFRSSLSVRLLKFSR [α1D-AR]
solubility of peptide (in words) [3]: limited

HSQC spectral changes / binding to FLNa Ig21 [5]: binds FLNa Ig19 and Ig21 | HSQC spectral changes / binding to FLNa Ig19 [6]: binds FLNa Ig19 and Ig21
Molecule: VRKLSNGRLSTSLKLGPLQPRGV [D3R]
affinity for Ig21 by ITC (in words) [4]: could not be assessed accurately by ITC because of its lower affinity; also recorded: binds with a lower affinity

Molecule: angiotensin II (DRVYIHPF; Angiotensin-2; UniProt P01019 25-32, looked up) [AngII]
filamin phosphorylation, increase (pFLNa/FLNa) [7]: 5 fold

Molecule: lysophosphatidic acid
level of FLNa phosphorylation [8]: increase the level of FLNa phosphorylation

Molecule: β7 integrin C-terminal peptide Ct (from UniProt P26010)
Kd [9]: 40000 nM

Kd [10]: 800 nM
Molecule: KGHTFRSSLSVRLLKFSR [α1D-adrenoreceptor (α1D-AR) filamin binding motif (FBM) peptide]

Kd [10]: 800 nM
Molecule: LGKKFKRYFLQLLKYIPPKA [AT1R filamin binding motif (FBM) peptide]

Kd [10]: 300 nM
Molecule: KKKRFKESLKVVLTRAFK [MAS filamin binding motif (FBM) peptide]
